Data: article PMC6649664 (Cell host & microbe, 2019)

Experiments:
Assay type in all cases: cell-based
LAD2 human mast cells = experiment: Mast cell degranulation assay; conditions: 30 min at 37°C
In short: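 LAD2 cells were washed and resuspended at 0.5 × 10^6 cells/mL in 0.4% BSA-HEPES buffer, then exposed to compound for 30 min at 37°C in 5% CO2. β-Hexosaminidase was measured in supernatants and in 0.1% Triton X-100 lysates by p-nitrophenyl N-acetyl-β-D-glucosamide hydrolysis in 0.1 M sodium citrate (pH 4.5) for 90 min at 37°C. Release is expressed as percent of total content.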

MRGPRX2 = molecular target: T1, MRGPRX2 (Homo sapiens, UniProt Q96LB1); experiment: Calcium imaging / FLIPR EC50 determination in HEK293 cells expressing MRGPRX2; conditions: HEK293 cells stably expressing MRGPRX2 and Gα15
T1 sequence (Q96LB1 1-330): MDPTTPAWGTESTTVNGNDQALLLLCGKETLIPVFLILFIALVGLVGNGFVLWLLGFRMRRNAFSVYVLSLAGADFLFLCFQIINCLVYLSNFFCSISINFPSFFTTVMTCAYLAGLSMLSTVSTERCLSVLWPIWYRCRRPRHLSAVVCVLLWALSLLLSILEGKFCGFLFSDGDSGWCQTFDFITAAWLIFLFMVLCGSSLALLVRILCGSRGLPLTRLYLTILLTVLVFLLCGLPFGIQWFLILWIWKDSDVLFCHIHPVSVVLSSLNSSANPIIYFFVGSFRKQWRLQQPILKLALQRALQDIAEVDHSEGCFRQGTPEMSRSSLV
In short: (§1)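 HEK293 cells stably co-expressing Gα15 with the receptor were seeded at 4 × 10^4 cells/well and cultured overnight. After dye loading for 60 min at 37°C and 15 min recovery at RT, fluorescence was recorded on a Flexstation for 120 s. Compound, dissolved in HBSS+HEPES, was added as a 3X solution at 30 s. Response was taken as maximum minus minimum signal, averaged from duplicate wells. EC50 was fitted per trial after normalising to that trial's peak response.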

Mrgprb2 = molecular target: T2, Mrgprb2 (Mus musculus, UniProt Q3KNA1); experiment: Calcium imaging / FLIPR EC50 determination in HEK293 cells expressing Mrgprb2; conditions: HEK293 cells stably expressing Mrgprb2 and Gα15
T2 sequence (Q3KNA1 1-338): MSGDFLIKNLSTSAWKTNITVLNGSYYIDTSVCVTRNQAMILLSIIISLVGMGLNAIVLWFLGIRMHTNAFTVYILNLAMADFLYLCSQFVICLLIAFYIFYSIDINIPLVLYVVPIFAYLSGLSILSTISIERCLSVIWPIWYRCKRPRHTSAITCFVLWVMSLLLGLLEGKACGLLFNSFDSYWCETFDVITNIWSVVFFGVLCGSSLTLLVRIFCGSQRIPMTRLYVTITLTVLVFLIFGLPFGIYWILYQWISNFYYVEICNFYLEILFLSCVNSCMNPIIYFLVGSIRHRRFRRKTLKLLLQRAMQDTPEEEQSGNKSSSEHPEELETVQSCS
In short: as §1

Question: With autoinducer-2 [AI-2] as the substance, how does the β-hexosaminidase release (LAD2 human mast cells) read?
Answer: The β-hexosaminidase release was “did not activate”.

Question: And the “activation of MRGPRX2-HEK cells (Ca2+ mobilization)” value (MRGPRX2)?
Answer: The value was “did not activate”.

Question: And the “activation of Mrgprb2-HEK cells (Ca2+ mobilization)” value (Mrgprb2)?
Answer: The value was “did not activate”.

Question: For competence stimulating peptide [CSP], which “activation of MRGPRX2-HEK cells (Ca2+ mobilization)” value (MRGPRX2) is on record?
Answer: Its value is “activated”.

Question: And the “activation of Mrgprb2-HEK cells (Ca2+ mobilization)” value (Mrgprb2)?
Answer: Its value is “activated”.
